Screens as filed in PubChem.
Granule exo inh: blocks lytic granule exocytosis. 360,000 compounds, 0.66% hits. TALL-104 LAMP-1 surface exposure, flow cytometry; cells stimulated with thapsigargin and PMA. inhibition, % at 10 µM;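 active = inhibition above about 55%, limit read from the data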
Beta2AR agonist: activates human beta-2 adrenergic receptor causing internalization; Am2.2-beta2AR cells, FAP receptor internalization, flow cytometry; response, % (test concentration not listed); 340,000 compounds, 0.43% hits;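 active = response above a set limit, near 3 SD of response in nonfluorescent compounds, cut at about 42% in these data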
Target sequence (P07550 whole entry, looked up): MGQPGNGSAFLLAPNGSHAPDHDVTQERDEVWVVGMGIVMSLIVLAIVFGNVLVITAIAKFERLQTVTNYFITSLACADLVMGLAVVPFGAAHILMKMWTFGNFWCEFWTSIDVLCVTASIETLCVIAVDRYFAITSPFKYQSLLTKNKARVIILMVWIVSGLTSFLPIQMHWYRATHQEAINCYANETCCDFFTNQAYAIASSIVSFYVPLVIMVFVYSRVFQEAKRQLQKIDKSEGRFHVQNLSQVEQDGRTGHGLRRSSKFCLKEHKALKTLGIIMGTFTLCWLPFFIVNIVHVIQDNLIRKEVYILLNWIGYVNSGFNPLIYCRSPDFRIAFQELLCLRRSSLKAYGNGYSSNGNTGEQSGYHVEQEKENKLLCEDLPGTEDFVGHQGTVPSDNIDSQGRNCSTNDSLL
T cell modulator: modulates CD8 T cell binding to vesicles; 2C CD8+ T cell-vesicle binding, flow cytometry; active compounds read low; response (vesicle binding), % at 7 µM; 330,000 compounds, 0.068% hits;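 active = response, share of CD8 T cells binding vesicles, and their 90th percentile fluorescence all below set limits, cut at about 80% in these data, passing the limit was not always enough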;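 also: values below 100% mean blocked vesicle binding to the CD8+ T cells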
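Material: murine 2C transgenic CD8+ T lymphocytes / Also added: QL9-peptide-loaded Drosophila micro-vesicles bearing Ld, ICAM-1 and B7-1 / Schedule: binding step 1.5 h, 37 °C, antibody labelling 20 min, ice / Signal: flow cytometry, PE anti-B7-1 (FL2) versus Alexa647 anti-CD8 (FL8), PFA-fixed / Evaluation: percent CD8+ FL2 mean versus row control / Benchmarks: naked versus QL9-loaded vesicles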
rCAG binder: binds r(CAG) RNA repeats | r(CAG) RNA repeat, TO-PRO-1 dye displacement fluorescence | inhibition, % at 3 µM | 370,000 compounds, 1.3% hits;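 active = inhibition above the plate cutoff, the mean of all test compounds on that plate plus 3 SD, cut at about 35% in these data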;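 also: 0% = DMSO alone and 100% = 100 µM mitoxantrone as full dye displacement; higher means more dye released from RNA so lower well fluorescence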
MPTP inh: permeability transition pore inhibition; inhibition, % at 10 µM; 360,000 compounds, 1.4% hits; isolated mouse mitochondria, Ca2+ swelling absorbance, 30 min;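 active = inhibition of 50% or more, scaled per plate between neutral and stimulator controls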;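 also: 0% = DMSO wells given calcium and 100% = 1 mM EGTA wells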
V-ATPase pH: yeast V-ATPase proton transport regulation by pHLuorin; AID 504577; 350,000 compounds, 0.37% hits; response, % at 10 µM; S. cerevisiae, pHLuorin cytosolic pH fluorescence; in the data active = response mostly above about 7.3%, no sharp cut-off; inactive = mostly below about 5.4%; also: actives read high
rCAG bind conf: r(CAG) RNA repeat binding, confirmation; shares compounds with rCAG binder; inhibition, % at 3 µM; 4,300 compounds, 70% hits; AID 652065; TO-PRO-1 dye displacement fluorescence;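 active = inhibition above a per-plate cutoff, the mean inhibition of sample wells plus 3 SD, cut at about 35% in these data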;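 also: loss of TO-PRO-1 fluorescence as compound displaces dye from 1x1 AA loop RNA; 0% = DMSO only wells and 100% = 100 µM mitoxantrone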
DNA CAG counter: DNA CAG dye complex inhibition counter-screen | shares compounds with rCAG binder | AID 652068 | d(CAG) DNA oligo TO-PRO-1 dye displacement, fluorescence | 4,300 compounds, 94% hits | inhibition, % at 3 µM;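 active = inhibition above its plate's cutoff, the mean test-well inhibition plus 3 SD, cut at about 4.8% in these data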;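 also: 0% = DNA dye mix with DMSO and 100% = 100 µM mitoxantrone; hits displace the dye from DNA and so lower well fluorescence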
dCAG dye DR: disrupts DNA CAG TO-PRO-1 complex in dose response; IC50, µM; shares compounds with rCAG binder; 250 compounds, 20% hits; DNA CAG/GTC duplex TO-PRO-1 dye displacement fluorescence; in the data active = IC50 below about 10 µM
* marks the source's active call; other numbers are inactive results; i = inactive; x = no result shown. An excerpt weighted towards active compounds, which were near 3.8% of everything screened.

SMILES	Granule exo inh	Beta2AR agonist	T cell modulator	rCAG binder	MPTP inh	V-ATPase pH	rCAG bind conf	DNA CAG counter	others
COc1ccccc1NCc1cc(=O)oc2c(C)c(O)ccc12	8	13	106	16	0	-10	x	x
Cc1cc(NS(=O)(=O)c2ccc(NC(=O)C(C)Oc3ccccc3Cl)cc2)no1 (stereo not drawn)	7	10	215	36*	-1	-1	19	3
COC(=O)[C@]12C[C@H](CC(=O)NCc3ccc(OC)c(OC)c3)C(=O)N(Cc3ccc(Cl)cc3Cl)C1=C[C@H](COCc1ccccc1)O[C@@H]2C	x	x	x	9	x	x	x	x
CS(=O)(=O)Nc1ccc(C(=O)Nc2ccc(S(=O)(=O)Nc3nccs3)cc2)cc1	20	5	433	7	0	6	x	x
Cc1ccc(S(=O)(=O)NC(=O)C2(C)CCN2C(=O)C2(c3ccc(Cl)cc3)CCC2)cc1 (stereo not drawn)	-5	x	x	42*	1	x	39*	10.0*
O=C(Nc1cccc(C(=O)O)c1)/C(=C\c1ccc2c(c1)OCO2)NC(=O)c1ccc(Br)cc1	21	-2	506	43*	-2	-1	23	6.9*
CC(C)(C)c1ccc(S(=O)(=O)NC(=O)C2(C)CCN2C(=O)C2(c3ccccc3)CC2)cc1 (stereo not drawn)	-5	x	x	47*	0	x	40*	10*
O=C(OCn1ncc(Cl)c(Cl)c1=O)c1ccc(C(F)(F)F)cc1	44	4	x	-4	-1	4	x	x
CC1(C(=O)NS(=O)(=O)c2ccc(Cl)cc2)CCN1C(=O)C1(c2ccc(Cl)cc2)CCC1 (stereo not drawn)	3	x	x	55*	2	x	56*	18*
Cc1ccc(NC(=O)Cn2cnc3c(NCc4ccccc4)ncnc32)cc1C	1	-4	x	1	4	1	x	x
O=C(NC1CCC1)c1ccc(C#CC2CC2)c[n+]1[O-]	x	x	x	2	x	x	x	x
CC1(C(=O)NS(=O)(=O)c2ccc(Cl)cc2)CCN1C(=O)C1(c2ccccc2)CCCC1 (stereo not drawn)	6	x	x	50*	3	x	40*	12*
C/C(C=NNC(=O)CSc1nnc(-c2ccccc2)n1-c1ccc(C)cc1)=C\c1ccco1	x	x	x	10	x	x	x	x
O=C(O)C1CCCN1c1nc(-c2ccc(Cl)c(Cl)c2)cc(C(F)(F)F)n1 (stereo not drawn)	0	9	237	44*	1	1	43*	12*	dCAG dye DR=>30
Cc1cc(NS(=O)(=O)c2ccc(NC(=O)C(C)Oc3cc(C)c(Cl)c(C)c3)cc2)no1 (stereo not drawn)	11	3	350	69*	-1	1	66*	28*
CC1(C(=O)NS(=O)(=O)c2ccc(Br)cc2)CCN1C(=O)C1(c2ccccc2)CC1 (stereo not drawn)	-3	x	x	23	0	x	x	x
O=C(CSc1nc2ccccc2[nH]1)Nc1nc(-c2cccc(Br)c2)cs1	-2	12	315	58*	0	0	43*	21*
Cc1ccc2nc(N3CCN(c4cccc(C)c4C)CC3)c3nnnn3c2c1	-3	8	354	1	2	1	x	x
O=S(=O)(Nc1nccs1)c1ccc(NCc2cc(Br)cc(Br)c2O)cc1	-2	-8	146	58*	4	-3	41*	14*
O=C(O)CCn1cc(/C=C2\NC(=S)N(c3ccccc3)C2=O)c(-c2ccc(Br)cc2)n1	-8	7	i	41*	0	-1	39*	9.4*
COC(=O)C12C=C3CC(C)=C3C(=O)N1Cc1[nH]c3ccccc3c1C2 (stereo not drawn)	x	x	x	5	x	x	x	x
O=C(NCc1nc2ccccc2[nH]1)C1=C[C@H](c2ccccc2)C[C@H](OCc2ccc(CO)cc2)O1	14	-3	472	-1	-3	2	x	x
O=C(Nc1cccc(C(=O)O)c1)/C(=C\c1ccc2c(c1)OCO2)NC(=O)c1ccccc1	-2	10	83	8	-2	-1	x	x
CCOC(=O)C1=CCN(S(=O)(=O)c2ccc(Br)cc2)C1c1cccc(Cl)c1 (stereo not drawn)	x	x	x	4	x	x	x	x
CC1(C(=O)NS(=O)(=O)c2ccc3c(c2)CCO3)CCN1C(=O)C1(c2ccc(Cl)cc2)CCC1 (stereo not drawn)	5	x	x	36*	2	x	32	4
SMILES	Granule exo inh	Beta2AR agonist	T cell modulator	rCAG binder	MPTP inh	V-ATPase pH	rCAG bind conf	DNA CAG counter	others
COC(=O)c1ccccc1NCc1cc(=O)oc2cc(O)c(O)cc12	-8	-23	252	36*	4	4	52*	23*
COC(=O)/C(C#N)=C1/C=Cc2ccccc2N1	-5	-9	189	2	0	1	x	x
O=C(O)CC(C(=O)O)N1C(=O)/C(=C/c2ccc(-c3nc4ccccc4s3)o2)SC1=S (stereo not drawn)	3	7	141	62*	-14	0	54*	19*
O=C(O)CCN1C(=O)/C(=C/c2ccc(-c3nc4ccccc4s3)o2)SC1=S	98*	41	144	55*	18	-1	85*	53*
Cc1ccc(S(=O)(=O)NC(=O)C2(C)CCN2C(=O)C2(c3ccc(Cl)cc3)CC2)cc1 (stereo not drawn)	4	x	x	57*	0	x	29	5.7*
CC1(C(=O)NS(=O)(=O)Cc2ccccc2)CCN1C(=O)C1(c2ccc(Cl)cc2)CCC1 (stereo not drawn)	-9	x	x	41*	0	x	30	6.7*
COc1ccc(C(=O)/C=C/c2ccccc2F)c(OC(=O)c2ccc([N+](=O)[O-])cc2)c1	1	0	210	0	0	3	x	x
Cc1ccc(-c2csc(NC(=O)CSc3nc(C)cc(=O)[nH]3)n2)cc1	x	x	551	56*	x	x	54*	19*
COc1cc(-c2c(C#N)c(=O)[nH]c3c2c(C)nn3-c2ccccc2)ccc1O	-1	-3	554	36*	42	-3	30	6.3*
CCCCCN1CCCCC(NC(=O)CSc2ccccc2)C1=O (stereo not drawn)	x	x	x	-3	x	x	x	x
O=C(Cn1ncc(Cl)c(Cl)c1=O)c1ccc2c(c1)OCCO2	-6	13	219	6	0	1	x	x
O=S(=O)(Nc1nc2ccccc2nc1Cl)c1ccccc1	3	0	249	7	0	-1	x	x
O=C(Nc1ccc(C(=O)O)cc1)/C(=C/c1ccc2c(c1)OCO2)NC(=O)c1cccc(Br)c1	6	4	217	50*	1	0	41*	10*
